{"data": "Published values of several laboratories", "observed": "cell growth or viability", "note": "Each line is one published result; the experiments were not run side by side."}
{"SMILES": "O=C(N[C@@H](Cc1ccccc1)C(=O)c1cc(-c2ccccc2)on1)[C@H](Cc1ccccc1)NC(=O)N1CCOCC1 (single isomer, unassigned)", "cell line": "MRC-5 SV2", "quantity": "CC50", "value": "> 64 µM"}
{"SMILES": "CCOC(=O)c1c(C)ncn1CC(c1cn(C)c2ccc([N+](=O)[O-])cc12)c1cn(C)c2ccc([N+](=O)[O-])cc12", "cell line": "HaCaT", "method": "MTS", "time": "24 h", "quantity": "CC50", "value": "> 20 µM"}
{"SMILES": "O=C(N[C@@H](Cc1ccccc1)C(=O)c1cc(-c2ccccc2)no1)[C@H](Cc1ccccc1)NC(=O)N1CCOCC1 (mixture of isomers)", "cell line": "MRC-5 SV2", "quantity": "CC50", "value": "> 64 µM"}
{"SMILES": "O=C1CCCCC1=C1Sc2nc3ccc(S(=O)(=O)N4CCCC4)cc3nc2S1", "cell line": "WI-38", "method": "MTT", "tested at": "3.125 µM", "time": "24 h", "quantity": "viability", "value": "100%"}
{"SMILES": "C/C=C(/C)C(=O)O[C@@H]1[C@H](OC(C)=O)c2c(ccc3ccc(=O)oc23)OC1(C)C", "cell line": "WI-38", "method": "WST-1", "quantity": "IC50", "value": "120 µM"}
{"SMILES": "COc1cccc2c1C(=O)c1c(O)c3c(c(O)c1C2=O)C[C@@](O)(C(=O)CO)C[C@@H]3O[C@H]1C[C@H](N)[C@H](O)[C@H](C)O1", "cell line": "WI-38", "method": "MTT", "tested at": "100 µM", "time": "24 h", "quantity": "viability", "value": "7.8%"}
{"SMILES": "O=c1cc(-c2ccc(O)c(O)c2)oc2cc(O)cc(O)c12", "cell line": "WI-38", "method": "WST-1", "time": "48 h", "quantity": "IC50", "value": "90.8 µM"}
{"SMILES": "O=C(N[C@@H](Cc1ccccc1)C(=O)c1nc2ccccc2s1)[C@H](Cc1ccccc1)NC(=O)N1CCOCC1", "cell line": "MRC-5 SV2", "quantity": "CC50", "value": "> 64 µM"}
{"SMILES": "COC(=O)c1c(C)ncn1CC(c1c[nH]c2cc(Br)ccc12)c1c[nH]c2cc(Br)ccc12", "cell line": "HaCaT", "method": "MTS", "time": "24 h", "quantity": "CC50", "value": "> 20 µM"}
{"SMILES": "O=c1c(O)c(-c2ccc(O)cc2)oc2cc(O)cc(O)c12", "cell line": "WI-38", "method": "WST-1", "time": "48 h", "quantity": "IC50", "value": "95.4 µM"}
{"SMILES": "C[Si](C)(C)c1cc(C(=O)[C@H](Cc2ccccc2)NC(=O)[C@H](Cc2ccccc2)NC(=O)N2CCOCC2)no1 (mixture of isomers)", "cell line": "MRC-5 SV2", "quantity": "CC50", "value": "> 64 µM"}
{"SMILES": "CC(=O)O[C@@H]1c2c(ccc3ccc(=O)oc23)OC(C)(C)[C@@H]1OC(=O)C1(C)OC1C (stereo partly drawn)", "cell line": "WI-38", "method": "WST-1", "quantity": "IC50", "value": "99.6 µM"}
{"SMILES": "O=C(N[C@H](CCc1ccccc1)C(=O)c1cc(Cc2ccccc2)on1)[C@H](Cc1ccccc1)NC(=O)N1CCOCC1", "cell line": "MRC-5 SV2", "quantity": "CC50", "value": "> 64 µM"}
{"SMILES": "COC(=O)[C@]1(O)C[C@@H](O)[C@@H](O)[C@H](OC(=O)/C=C/c2ccc(O)c(O)c2)C1", "cell line": "WI-38", "method": "WST-1", "quantity": "IC50", "value": "110 µM"}
{"SMILES": "N=C(N)c1ccc(OCCCCCOc2ccc(C(=N)N)cc2)cc1", "cell line": "HaCaT", "method": "MTS", "time": "24 h", "quantity": "CC50", "value": "> 20 µM"}
{"SMILES": "O=c1c(O)c(-c2ccc(O)c(O)c2)oc2cc(O)cc(O)c12", "cell line": "WI-38", "method": "WST-1", "time": "48 h", "quantity": "IC50", "value": "87.6 µM"}
{"SMILES": "CCOC(=O)C(C(C)=O)=C1Sc2nc3ccc(S(=O)(=O)N4CCCC4)cc3nc2S1", "cell line": "WI-38", "method": "MTT", "tested at": "25 µM", "time": "24 h", "quantity": "viability", "value": "60.1%"}
{"SMILES": "C[C@@H]1[C@H](O)[C@@H](C)/C=C/C=C/C=C/C=C/C=C/C=C/C=C/[C@H](O[C@@H]2O[C@H](C)[C@@H](O)[C@H](N)[C@@H]2O)C[C@@H]2O[C@](O)(C[C@@H](O)C[C@@H](O)[C@H](O)CC[C@@H](O)C[C@@H](O)CC(=O)O[C@H]1C)C[C@H](O)[C@H]2C(=O)O", "cell line": "HaCaT", "method": "MTS", "time": "24 h", "quantity": "CC50", "value": "7.95 µM"}
{"SMILES": "Nc1ncnc2c1ncn2[C@@H]1O[C@H](CO)[C@@H](O)[C@H]1O", "cell line": "WI-38", "method": "WST-1", "time": "48 h", "quantity": "IC50", "value": "131 µM"}
{"SMILES": "N#CC(C(=O)Nc1cccc(C(F)(F)F)c1)=C1Sc2nc3ccc(S(=O)(=O)N4CCCC4)cc3nc2S1", "cell line": "WI-38", "method": "MTT", "tested at": "50 µM", "time": "24 h", "quantity": "viability", "value": "55.4%"}
{"SMILES": "O=C(N[C@@H](Cc1ccccc1)C(=O)c1noc(-c2ccccc2)n1)[C@H](Cc1ccccc1)NC(=O)N1CCOCC1", "cell line": "MRC-5 SV2", "quantity": "CC50", "value": "> 64 µM"}
